# Source: PubChem (several laboratories)
# KCNK3 inh: human KCNK3 channel inhibition, primary screen; B-score at 10 µM; actives 0.84% (n = 340,000); CHO-KCNK3 thallium flux, FluxOR fluorescence; stronger effect = lower value;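 active means B-score under library mean minus 4 SD, starting fluorescence ratio at most library mean plus 5 SD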;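 further: more negative B-score means stronger inhibition of thallium flux through KCNK3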
# KCNK9 inh: blocks the human KCNK9 two-pore domain potassium channel. B-score at 10 µM. AID 488922. actives 1.2% (n = 310,000). Q9NPC2. HEK293 KCNK9, FluxOR thallium flux fluorescence; stronger effect = lower value;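 active means ratio B-score over 3 SD below the library mean, with starting fluorescence within 5 SD of its mean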;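 further: negative B-score means less thallium flux so channel inhibition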
# KCC2 mod: modulators of human KCC2 chloride dependent transport; Q9H2X9; B-score of Tl+ flux slope (higher = more flux/activation; lower = inhibition) at 10 µM; KCC2 cells, thallium flux FluoZin-2 fluorescence; actives 2.2% (n = 190,000); AID 1456;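 active means thallium flux slope and its plate-corrected score both differing from the plate sample mean at a set confidence after two filtering rounds, in either direction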;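 further: slope of fluorescence scaled to starting intensity during 10 to 20 s after thallium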
# hERG protect: shields human hERG channel from block by proarrhythmic agents. CHO-hERG, FluxOR thallium flux, dofetilide IC70 present. Q12809. activation (rescue from dofetilide block), less the hit threshold, % at 10 µM. actives 0.51% (n = 310,000);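 active means activation above the mean of controls blocked by dofetilide plus 5 SD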;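 further: thallium influx through hERG after potassium depolarization seen as dye fluorescence rise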
# KCNQ1 inh: blocks the human KCNQ1 potassium channel. P51787. CHO-K1 KCNQ1, FluxOR thallium flux fluorescence; stronger effect = higher value. B-score at 10 µM. actives 1.3% (n = 310,000). AID 2642;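 active means compounds whose thallium flux B-score, printed positive for inhibition, exceeds three library SD while starting fluorescence stays within three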;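 further: channel opened by potassium depolarization with thallium stimulus after 20 min compound exposure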
# KCNQ1 act: human KCNQ1 channel potentiation or activation | actives 0.35% (n = 310,000) | CHO-K1 KCNQ1, thallium flux FluxOR fluorescence; stronger effect = higher value | B-score at 10 µM;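 active means fluorescence ratio B-score, a plate-corrected score, at least three library SD, with initial intensity B-score within 5 SD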
#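 Doses: Single concentration per compound, DMSO matched to controls | Test system: KCNQ1-transfected CHO-K1 cells | Timing: 90 min dye loading and 20 min compound exposure, both at room temperature | Measured by: Kinetic FluxOR thallium fluorescence, 10-s 1-Hz baseline, 110-s post-stimulus read | Medium: Assay buffer with matched DMSO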
# KCNK3 inh conf: human KCNK3 channel inhibition, confirmation assay; shares compounds with KCNK3 inh; CHO-KCNK3 thallium flux, FluxOR fluorescence; 0% buffer, 100% carvedilol maximal block; ratio percent of control, % at 10 µM; actives 99% (n = 2,400);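 active means ratio percent of control, averaged over triplicates, above buffer control mean plus 5 SD, cut at about 64% in these data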;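 further: ratio is the fluorescence rise from min to max over baseline after thallium stimulus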
# KCNK3 uninduced: KCNK3 inhibitor counter-screen hit in non-induced cells; actives 40% (n = 2,400); thallium flux ratio (lower = more inhibition) at 10 µM; shares compounds with KCNK3 inh; non-induced KCNK3 parental cells, FluxOR thallium flux; stronger effect = lower value;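 active means thallium flux ratio, averaged over three wells, more than 5 SD below the buffer control mean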;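 further: host cells are CHO cells without KCNK3 induction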
# Hits are given with their value; n = inactive; x = no result shown. Hits are enriched below; roughly 4.1% of the tested compounds scored in any of these assays.
SMILES,KCNK3 inh,KCNK9 inh,KCC2 mod,hERG protect,KCNQ1 inh,KCNQ1 act,KCNK3 inh conf,KCNK3 uninduced
Cc1cc(NC(=O)c2cc(-c3ccccn3)nc3ccc(Br)cc23)no1,n,n,x,n,n,n,x,x
S=C(c1ccc(-c2cc(Cl)ccc2Cl)o1)N1CCOCC1,-8.85,n,n,n,n,n,125.7,0.138
CC[C@H](C)Cc1cn([C@@H](CCCCNC(=O)OC(C)(C)C)C(=O)NCCCCCCCCCCC(=O)N2CCN(C(=O)OC(C)(C)C)CC2)nn1,n,x,x,x,x,x,x,x
CCc1ccc(NC(=O)CN(c2ccccc2)S(=O)(=O)N(C)C)cc1,-10,n,n,n,n,n,103,n
CCOC(=O)c1ccc(N=Cc2cnc(N)nc2N)cc1,n,x,x,x,x,x,x,x
CC(=O)NC(CC(=O)Nc1nc(-c2ccc(N(C)S(C)(=O)=O)cc2)cs1)c1ccccc1 (stereo not drawn),-10.5,n,x,n,n,n,59.0,n
CCOc1ccccc1NC(=O)C(OC(=O)c1ccccc1O)c1ccccc1 (stereo not drawn),n,n,n,n,n,n,x,x
CCN1CCSc2ccc(C(=O)NCc3cc(Br)ccc3OC)cc21,n,-7,x,n,n,n,92,n
O=C(/C=C\Nc1ccccc1Br)c1ccc2c(c1)OCO2,-12,n,n,n,n,n,118,n
O=CN1CCCN(Cc2nc(Cc3ccccc3F)no2)CC1,n,n,n,n,n,n,x,x
CCOc1cccc2cc(C(=O)NCc3ccc(OC)cc3)c(=N)oc12,n,n,x,n,n,n,x,x
CC[C@]12c3[nH]c4ccc(Cl)cc4c3CCN1C(=O)[C@@H](CC(=O)NCCCn1ccnc1)C[C@@H]2C(=O)N1CCN(C(=O)c2ccco2)CC1,n,x,x,x,x,x,x,x
COC(=O)COc1ccc(Cl)cc1C1Nc2ccccc2C(=O)N1c1ccc(OC)cc1 (stereo not drawn),n,-8,x,n,n,n,122,0.16
COc1ccc(O)c(C(=O)CC(=O)c2cccnc2)c1,n,x,x,x,x,x,x,x
COc1cccc(NS(=O)(=O)c2ccc(S(=O)(=O)N3CCCC3)cc2)c1,n,x,x,x,x,x,x,x
CCN(CC)c1ccc(C(=O)NNC(=O)CNC(=O)c2ccco2)cc1,n,x,x,x,x,x,x,x
COc1ccccc1N(C)S(=O)(=O)c1ccc(C(=O)N2CCCc3ccccc32)cc1,n,n,x,n,n,n,x,x
O=C(NCCCn1ccnc1)c1ccc(-c2cccc(C(F)(F)F)c2)o1,n,x,x,x,x,x,x,x
COc1ccc(C2CC(c3ccccc3)=NN2C(=O)COC(=O)C2CC2)cc1 (stereo not drawn),n,n,n,n,n,n,x,x
O=C(CCCN1C(=O)C2CC=CCC2C1=O)Nc1cccc(F)c1 (stereo not drawn),n,n,x,n,n,n,x,x
O=c1c(-c2ccccc2)c(-c2ccccc2)oc2cc(O)cc(O)c12,-9,n,x,n,13,n,112,n
CCCN1C(=O)c2cc(C(=O)NC3CCCCCC3)ccc2C1O (stereo not drawn),-18,n,n,n,n,n,82,n
CC(C)(C)OC(=O)N1CCC(C(=O)Nc2cccc(C(=O)NCCCc3ccccc3)c2)CC1,n,x,x,x,x,x,x,x
Cc1cc2oc(=O)cc(CN(C)Cc3cccc(F)c3)c2cc1C,-8.7,n,x,n,n,n,112,n
C=CCn1cnc2scc(-c3ccc(OC)cc3)c2c1=O,n,n,x,n,n,n,x,x
SMILES,KCNK3 inh,KCNK9 inh,KCC2 mod,hERG protect,KCNQ1 inh,KCNQ1 act,KCNK3 inh conf,KCNK3 uninduced
COC(=O)CCC(=O)N1CCCC(C(=O)c2ccc(Cl)cc2C)C1 (stereo not drawn),n,n,x,n,n,n,x,x
CCOC(=O)c1c(C)[nH]c(C)c1S(=O)(=O)NCCc1ccco1,n,n,x,n,n,n,x,x
Cc1nn(-c2cccc(C(F)(F)F)c2)c(=O)c2ccccc12,-9,n,x,n,n,n,114,0.16
Cc1ccc2nc(-c3ccc(NC(=S)NC4CC(C)(C)NC(C)(C)C4)cc3)sc2c1,-14.5,n,n,n,8,n,125.0,0.148
c1ccc(-c2nnnn2-c2ccccn2)cc1,n,x,x,x,x,x,x,x
O=C(CSc1ccc(Cl)cc1Cl)N1CCC(c2nc3ccccc3s2)CC1,-15,n,n,n,n,n,124,n
CCCSc1nnc2c(n1)OC(c1cccn1C)N(C(C)=O)c1ccccc1-2 (stereo not drawn),-13,n,n,n,n,n,122,n
Cc1ccn2c(-c3csc(NCc4ccccc4)n3)c(C)nc2c1,-8.72,n,n,n,n,n,107.3,0.144
O=C(COc1ccc(Br)cc1CNCCc1ccccc1)NCc1ccccc1,-11.2,n,n,n,7,n,102.0,n
c1ccc(-c2nc(NCc3cccnc3)c3ccccc3n2)cc1,-9.2,n,x,n,n,n,111,0.15
CCN(CC)CC(=O)Nc1ccccc1SCC(=O)Nc1ccsc1C(=O)OC,-9.9,n,n,n,n,n,98,n
C=CCN1C(=O)c2ccc(C(=O)N(C)CC(=O)Nc3c(C)cccc3C)cc2C1=O,n,n,x,n,n,n,x,x
Cc1ccc(NC(=O)c2ccc(F)cc2)cc1S(=O)(=O)N1CCCCCC1,-11,n,n,n,n,n,101,n
CC(C)(C)OC(=O)N1CCC(NC(=O)c2ncn(Cc3ccccc3)c2C(=O)NC2CCN(C(=O)OC(C)(C)C)CC2)CC1,n,x,x,x,x,x,x,x
CCN1N=C(c2ccccc2)Cn2c1nc1ccccc12,-9.4,n,n,n,n,n,88,n
COc1ccc(CNc2nc(-c3ccccc3)nc3ccccc23)cc1OC,-17,n,x,n,n,n,114,0.14
COc1ccc(CNC(=O)c2cc(=O)c3ccccc3o2)cc1,n,n,x,n,n,n,x,x
COC(=O)Cc1ccc(NC(=S)NCCSc2ccc(Cl)cc2)cc1,n,n,n,n,n,n,x,x
Cc1cccc(C(=O)Nc2cccc(OC(=O)c3cccc(C)c3)c2)c1,-9.8,-7.9,x,n,n,n,111,0.15
O=C(O)C(Cc1cccs1)c1cccs1 (stereo not drawn),n,x,x,x,x,x,x,x
COc1ccc(NC(=S)N(CCc2c(C)[nH]c3ccc(C)cc23)Cc2cccnc2)cc1,-12,-6.9,n,n,n,n,96,0.15
